Drawing on ChEMBL document CHEMBL3351359, “Design and synthesis of novel 2,4-diaryl-5H-indeno[1,2-b]pyridine derivatives, and their evaluation of topoisomerase inhibitory activity and cytotoxicity” (Bioorg Med Chem, 2015), this text covers inhibition, Ratio and IC50 for ten molecules.

The target of experiment [1] is T1, DNA topoisomerase 1 (Homo sapiens) (UniProt P11387).
T1 sequence (whole entry): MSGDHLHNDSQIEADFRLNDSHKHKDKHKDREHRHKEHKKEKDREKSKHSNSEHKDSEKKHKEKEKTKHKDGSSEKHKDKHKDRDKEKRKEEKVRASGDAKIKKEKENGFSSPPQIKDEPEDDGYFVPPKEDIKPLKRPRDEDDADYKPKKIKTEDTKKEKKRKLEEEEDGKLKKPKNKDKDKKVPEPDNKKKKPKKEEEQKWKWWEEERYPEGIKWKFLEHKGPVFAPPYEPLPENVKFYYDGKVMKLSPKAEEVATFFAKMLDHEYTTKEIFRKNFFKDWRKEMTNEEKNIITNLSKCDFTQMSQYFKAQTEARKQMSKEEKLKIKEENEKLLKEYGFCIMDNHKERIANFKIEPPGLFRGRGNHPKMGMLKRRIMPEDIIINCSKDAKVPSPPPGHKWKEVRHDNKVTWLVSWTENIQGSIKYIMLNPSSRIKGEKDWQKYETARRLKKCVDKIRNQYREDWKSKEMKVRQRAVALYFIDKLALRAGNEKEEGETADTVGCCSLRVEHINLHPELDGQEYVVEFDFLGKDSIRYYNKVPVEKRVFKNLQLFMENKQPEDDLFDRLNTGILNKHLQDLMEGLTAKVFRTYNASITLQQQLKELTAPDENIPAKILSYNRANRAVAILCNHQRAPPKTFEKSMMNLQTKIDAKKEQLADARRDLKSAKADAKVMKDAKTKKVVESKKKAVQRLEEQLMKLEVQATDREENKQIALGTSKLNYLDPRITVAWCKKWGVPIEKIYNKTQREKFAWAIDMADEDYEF
The experiment in a line: Inhibition of human recombinant topoisomerase-1 assessed as conversion of super-coiled plasmid DNA pBR322 to relaxed DNA at 100 uM after 30 mins by ethidium bromide staining-based agarose gel electrophoresis (reference value: 62.9%). The method, boiled down: (§1)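 Relaxation of supercoiled pBR322 (100 ng) by 0.4 units recombinant human topo I, with or without compound (20 mM DMSO stocks), for 30 min at 37 °C. Buffer: 10 mM Tris-HCl pH 7.9, 150 mM NaCl, 0.1% BSA, 1 mM spermidine, 5% glycerol. Stopped with sarcosyl. Run on 1% agarose in TAE at 15 V for 7 h, stained with ethidium bromide, bands quantified under UV.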

For experiment [2], the target named is T1, DNA topoisomerase 1 (Homo sapiens). The experiment in a line: Inhibition of human recombinant topoisomerase-1 assessed as conversion of super-coiled plasmid DNA pBR322 to relaxed DNA at 100 uM after 30 mins by ethidium bromide staining-based agarose gel electrophoresis relative to camptothecin.
For experiment [3] the target is unchanged. Nature of the experiment: Inhibition of human recombinant topoisomerase-1 assessed as conversion of super-coiled plasmid DNA pBR322 to relaxed DNA at 20 uM after 30 mins by ethidium bromide staining-based agarose gel electrophoresis (reference value: 19.6%). The method, boiled down: as §1
Experiment [4] deals with DNA topoisomerase 2-alpha (Homo sapiens) (UniProt P11388). Nature of the experiment: Inhibition of human recombinant topoisomerase-2 alpha assessed as conversion of super-coiled plasmid DNA pBR322 to relaxed DNA at 100 uM after 30 mins by ethidium bromide staining-based agarose gel electrophoresis (reference value: 87.8%). The gist of the method:
(§2)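 Supercoiled pBR322 (200 ng) incubated with 1 unit human topo IIα, with or without compound, for 30 min at 30 °C. Buffer: 10 mM Tris-HCl pH 7.9, 50 mM NaCl, 5 mM MgCl2, 1 mM EDTA, 1 mM ATP, 15 μg/mL BSA. Stopped with EDTA. Run on 1% agarose in TAE at 25 V for 4 h, stained with ethidium bromide, supercoiled DNA quantified under UV.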

Experiment [5] has the same target. Nature of the experiment: Inhibition of human recombinant topoisomerase-2 alpha assessed as conversion of super-coiled plasmid DNA pBR322 to relaxed DNA at 20 uM after 30 mins by ethidium bromide staining-based agarose gel electrophoresis (reference value: 46.7%). The method, boiled down:
as §2

Experiment [6] shares this target. The experiment in a line: Inhibition of human recombinant topoisomerase-2 alpha assessed as conversion of super-coiled plasmid DNA pBR322 to relaxed DNA at 100 uM after 30 mins by ethidium bromide staining-based agarose gel electrophoresis relative to etoposide.
Another experiment deals with MCF7. Nature of the experiment: Cytotoxicity against human MCF7 cells after 2 days by CCK-8 assay. In kind it is functional, cell-based. Particulars: MCF7, 48 h. The gist of the method: (§3)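 Cells seeded at 2~4 × 10^4 per well, grown overnight in medium with 10% FBS at 37 °C, 5% CO2. On day 2, after 4 h FBS starvation, medium replaced with medium containing graded compound concentrations. On day 4, CCK-8 added for 4 h, then absorbance read at 450 nm. IC50 from four-parameter logistic fit. Mean ± S.D. of three experiments, each run in triplicate.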

The next experiment deals with DU-145. Nature of the experiment: Cytotoxicity against human DU145 cells after 2 days by CCK-8 assay. In kind it is functional, cell-based. The settings on record: DU-145, 48 h. The gist of the method: as §3
Experiment [7] in a line: Cytotoxicity against human HCT15 cells after 2 days by CCK-8 assay. In kind it is functional, cell-based. Particulars: HCT-15, 48 h. The method, boiled down: as §3
Experiment [8] deals with T1, DNA topoisomerase 1 (Homo sapiens). Nature of the experiment: Inhibition of human recombinant topoisomerase-1 assessed as conversion of super-coiled plasmid DNA pBR322 to relaxed DNA at 100 uM after 30 mins by ethidium bromide staining-based agarose gel electrophoresis (reference value: 45.2%). The gist of the method: as §1
Experiment [9] has the same target. Nature of the experiment: Inhibition of human recombinant topoisomerase-1 assessed as conversion of super-coiled plasmid DNA pBR322 to relaxed DNA at 20 uM after 30 mins by ethidium bromide staining-based agarose gel electrophoresis (reference value: 25.9%). The method, boiled down: as §1
The target in experiment [10] is DNA topoisomerase 2-alpha (Homo sapiens) (UniProt P11388). Nature of the experiment: Inhibition of human recombinant topoisomerase-2 alpha assessed as conversion of super-coiled plasmid DNA pBR322 to relaxed DNA at 100 uM after 30 mins by ethidium bromide staining-based agarose gel electrophoresis (reference value: 32.4%). The method, boiled down:
as §2

Experiment [11] has the same target. Nature of the experiment: Inhibition of human recombinant topoisomerase-2 alpha assessed as conversion of super-coiled plasmid DNA pBR322 to relaxed DNA at 20 uM after 30 mins by ethidium bromide staining-based agarose gel electrophoresis (reference value: 20.2%). The method, boiled down:
as §2

The subject of a further experiment is HeLa. Nature of the experiment: Cytotoxicity against human HeLa cells after 2 days by CCK-8 assay. Particulars: 48 h. In kind it is functional, cell-based. The method, boiled down: as §3
Experiment [12] addresses T1, DNA topoisomerase 1 (Homo sapiens). Nature of the experiment: Inhibition of human recombinant topoisomerase-1 assessed as conversion of super-coiled plasmid DNA pBR322 to relaxed DNA at 100 uM after 30 mins by ethidium bromide staining-based agarose gel electrophoresis (reference value: 51.5%). The gist of the method:
as §1

For experiment [13], the target named is DNA topoisomerase 2-alpha (Homo sapiens) (UniProt P11388). The experiment in a line: Inhibition of human recombinant topoisomerase-2 alpha assessed as conversion of super-coiled plasmid DNA pBR322 to relaxed DNA at 100 uM after 30 mins by ethidium bromide staining-based agarose gel electrophoresis (reference value: 83.7%). The gist of the method: as §2
The target is the same in experiment [14]. Nature of the experiment: Inhibition of human recombinant topoisomerase-2 alpha assessed as conversion of super-coiled plasmid DNA pBR322 to relaxed DNA at 20 uM after 30 mins by ethidium bromide staining-based agarose gel electrophoresis (reference value: 42.1%). The gist of the method: as §2

A value given as a limit tells only on which side of the number the result lay.

Sequence of DNA topoisomerase 2-alpha (Homo sapiens) (P11388 whole entry): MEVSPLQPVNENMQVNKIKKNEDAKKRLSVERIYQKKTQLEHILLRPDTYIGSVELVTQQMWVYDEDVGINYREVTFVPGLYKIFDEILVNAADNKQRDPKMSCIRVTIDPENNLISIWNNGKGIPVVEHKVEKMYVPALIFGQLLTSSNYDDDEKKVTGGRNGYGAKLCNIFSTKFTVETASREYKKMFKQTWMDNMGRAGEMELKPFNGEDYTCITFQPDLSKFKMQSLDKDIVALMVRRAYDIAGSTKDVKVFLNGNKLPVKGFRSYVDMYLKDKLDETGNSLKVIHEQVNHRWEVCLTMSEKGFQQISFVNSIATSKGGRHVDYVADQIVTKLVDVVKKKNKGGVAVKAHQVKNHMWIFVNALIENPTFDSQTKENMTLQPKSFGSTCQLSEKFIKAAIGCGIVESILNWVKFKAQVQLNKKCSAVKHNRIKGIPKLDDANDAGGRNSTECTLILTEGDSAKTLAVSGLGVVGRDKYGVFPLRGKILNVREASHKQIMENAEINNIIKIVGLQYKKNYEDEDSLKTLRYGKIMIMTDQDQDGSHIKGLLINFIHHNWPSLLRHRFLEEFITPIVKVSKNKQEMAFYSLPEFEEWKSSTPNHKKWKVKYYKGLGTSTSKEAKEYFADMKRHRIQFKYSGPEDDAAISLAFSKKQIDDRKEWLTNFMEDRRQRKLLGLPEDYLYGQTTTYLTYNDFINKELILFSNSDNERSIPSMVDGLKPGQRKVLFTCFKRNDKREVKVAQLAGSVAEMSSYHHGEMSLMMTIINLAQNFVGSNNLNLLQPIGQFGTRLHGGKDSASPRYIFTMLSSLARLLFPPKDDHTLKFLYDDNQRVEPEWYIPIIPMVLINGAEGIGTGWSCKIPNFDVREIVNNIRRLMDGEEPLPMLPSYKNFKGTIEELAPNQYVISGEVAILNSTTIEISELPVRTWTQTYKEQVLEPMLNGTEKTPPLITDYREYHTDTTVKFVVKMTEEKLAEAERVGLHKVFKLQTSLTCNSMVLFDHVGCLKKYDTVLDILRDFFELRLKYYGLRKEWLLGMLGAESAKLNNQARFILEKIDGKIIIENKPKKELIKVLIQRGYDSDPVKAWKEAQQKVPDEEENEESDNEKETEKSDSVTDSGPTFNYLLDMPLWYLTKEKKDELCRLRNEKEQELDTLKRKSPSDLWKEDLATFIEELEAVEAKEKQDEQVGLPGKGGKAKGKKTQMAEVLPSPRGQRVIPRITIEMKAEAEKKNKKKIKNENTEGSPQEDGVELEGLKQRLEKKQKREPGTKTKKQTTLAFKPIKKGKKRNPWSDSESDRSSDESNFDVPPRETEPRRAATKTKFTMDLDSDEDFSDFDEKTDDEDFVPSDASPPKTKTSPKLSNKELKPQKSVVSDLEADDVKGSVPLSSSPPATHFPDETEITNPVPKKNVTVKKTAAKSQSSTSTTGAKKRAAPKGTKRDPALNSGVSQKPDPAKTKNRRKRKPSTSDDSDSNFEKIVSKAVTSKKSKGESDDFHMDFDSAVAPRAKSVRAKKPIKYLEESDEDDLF

By inhibition is commonly meant the percentage by which the read-out fell short of the control. Broadly, the IC50 is the concentration that gives 50% inhibition. `c1coc(-c2cc(-c3ccoc3)c3c(n2)-c2ccccc2C3)c1`: the inhibition is 52.5% in [1], 1.5% in experiment [3], 100% in experiment [4] and 0% in [5]. The Ratio in [2] was determined as 0.83; in [6] it was 1.14. The results for the 50% inhibitory concentration (IC50) (in the experiment with MCF7; in the experiment with DU-145; in experiment [7]) were more than 50 µM, more than 50 µM and 20.2 µM, respectively.

For `c1ccc2c(c1)Cc1c(-c3ccsc3)cc(-c3ccsc3)nc1-2`, the inhibition was determined as 90.9% in [1], 2.9% in [3], 100% in [4] and 0% in experiment [5]. For the same molecule, the Ratio turned out to be 1.45 in experiment [2] and 1.14 in experiment [6]. Also, the results for the IC50 (with MCF7; with DU-145; in [7]) were more than 50 µM, more than 50 µM and 16.4 µM, respectively.

Consider `c1coc(-c2cc(-c3ccco3)c3c(n2)-c2ccccc2C3)c1`, for which the inhibition in [8] amounted to 38.2%; in [9], 6.4%; in experiment [10] it was 44.6%; in experiment [11] it was 15%. In addition, the Ratio in experiment [2] was 0.85; in [6], 1.38. The IC50 in the experiment with MCF7 was 5.4 µM; in the experiment with HeLa it was 8.14 µM; in the experiment on DU-145, 20.6 µM; in [7] it was more than 50 µM.

Consider `c1csc(-c2cc(-c3ccoc3)c3c(n2)-c2ccccc2C3)c1`, for which the inhibition in experiment [12] stood at 1.7%; in experiment [13], 100%; in experiment [14] it was 66.7%. In addition, the Ratio in experiment [2] was less than 0.2; in [6], 1.19. Also, the IC50 is more than 50 µM in the experiment on MCF7, more than 50 µM with HeLa, 37.3 µM in the experiment on DU-145 and 34.6 µM in experiment [7].

With `c1ccc(-c2cc(-c3cccs3)c3c(n2)-c2ccccc2C3)nc1`, the figures for the inhibition in experiment [8], in experiment [9] and in experiment [10] were 58.5%, 12% and 9%, respectively. Besides, the IC50 came out at 11 µM in the experiment with MCF7, 20.5 µM in the experiment with HeLa, 6.7 µM in the experiment with DU-145 and 9.1 µM in [7].

For `c1ccc(-c2cc(-c3ccco3)nc3c2Cc2ccccc2-3)cc1`, the inhibition in [8] turned out to be 41.3%; in experiment [9], 5.7%; in experiment [10], 18.7%. In addition, the Ratio in experiment [2] came to 0.91; in [6], 0.58. In addition, the IC50 was more than 50 µM in the experiment on MCF7, 5.22 µM in the experiment with HeLa, 7.74 µM in the experiment with DU-145 and 16.6 µM in experiment [7].

As for `c1coc(-c2cc(-c3ccsc3)nc3c2Cc2ccccc2-3)c1`, the inhibition in [12] came to 2.8%; in experiment [13], 84.1%; in experiment [14], 68.5%. Further, the values for the Ratio in experiment [2] and in experiment [6] were less than 0.2 and 1, respectively. The concentration for half-maximal inhibition (IC50) was more than 50 µM with MCF7, more than 50 µM in the experiment on HeLa, more than 50 µM in the experiment on DU-145 and 31.6 µM in [7].

Regarding `c1ccc2c(c1)Cc1c(-c3ccoc3)cc(-c3ccsc3)nc1-2`, the inhibition in experiment [12] turned out to be 1.2%; in [13] it was 95.9%; in experiment [14], 10.9%. In addition, the Ratio was less than 0.2 in experiment [2] and 1.15 in experiment [6]. The IC50 is more than 50 µM in the experiment with MCF7, more than 50 µM in the experiment on HeLa, more than 50 µM in the experiment with DU-145 and 20.6 µM in experiment [7].

Regarding `c1ccc(-c2cc(-c3ccco3)nc3c2Cc2ccccc2-3)nc1`, the inhibition in [1] turned out to be 40.7%; in experiment [3], 0.5%; in [4], 100%; in experiment [5], 100%. The Ratio turned out to be 0.65 in [2] and 1.14 in [6]. Also, the IC50 was 3.08 µM with MCF7, 4.13 µM with HeLa, more than 50 µM in the experiment with DU-145 and 8.5 µM in experiment [7].

With `c1coc(-c2cc(-c3cccs3)nc3c2Cc2ccccc2-3)c1`, the inhibition in experiment [8] is 76.3%; in experiment [9] it was 3.9%; in experiment [10], 40.5%; in experiment [11], 14.6%. The Ratio is 1.69 in experiment [2] and 1.25 in experiment [6]. The IC50 with MCF7 amounted to 4.11 µM; in the experiment with HeLa, 3.2 µM; in the experiment with DU-145, 6.71 µM; in experiment [7] it was 37.7 µM.
